In ChEMBL document CHEMBL1944603, “An efficient synthesis of highly functionalized novel chromeno[4,3-b]pyrroles and indolizino[6,7-b]indoles as potent antimicrobial and antioxidant agents” (2012):
Converted amounts (≈) assume the structure as drawn.

Tests used:
Format in all cases: functional
[1] = tested on: Bacillus subtilis; assay: Antimicrobial activity against Bacillus subtilis at 50 ug/ml by agar diffusion assay
In short: (§1)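 Agar diffusion assay in duplicate against the human bacterial pathogens; tetracycline as reference control.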

[2] = tested on: Pseudomonas aeruginosa; assay: Antimicrobial activity against Pseudomonas aeruginosa at 25 ug/ml by agar diffusion assay; in short: as §1
[3] = tested on: Pseudomonas aeruginosa; assay: Antimicrobial activity against Pseudomonas aeruginosa at 75 ug/ml by agar diffusion assay; in short: as §1
[4] = tested on: Radical scavenging activity; assay: Antioxidant activity assessed as DPPH free radical scavenging activity at 1000 ug by spectrophotometer
In short: (§2)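 DPPH radical scavenging measured spectrophotometrically by Blois's method at 50, 500 and 1000 µg. Absorbance read at 517 nm. Percent scavenging is the absorbance decrease at 517 nm relative to the absorbance of DPPH solution without test compound. L-ascorbic acid as standard.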

[5] = tested on: Fusarium oxysporum; assay: Antifungal activity against Fusarium oxysporum
In short: (§3)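 Agar diffusion assay in duplicate against the plant fungal pathogens; read-out as minimum inhibitory concentration (MIC); carbendazim as reference control.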

[6] = tested on: Pseudomonas aeruginosa; assay: Antimicrobial activity against Pseudomonas aeruginosa at 100 ug/ml by agar diffusion assay; in short: as §1
[7] = tested on: Staphylococcus aureus; assay: Antimicrobial activity against Staphylococcus aureus at 75 ug/ml by agar diffusion assay; in short: as §1
[8] = tested on: Klebsiella pneumoniae; assay: Antimicrobial activity against Klebsiella pneumoniae at 25 ug/ml by agar diffusion assay; in short: as §1
[9] = tested on: Staphylococcus aureus; assay: Antimicrobial activity against Staphylococcus aureus at 50 ug/ml by agar diffusion assay; in short: as §1
[10] = tested on: Bacillus subtilis; assay: Antimicrobial activity against Bacillus subtilis at 25 ug/ml by agar diffusion assay; in short: as §1
[11] = tested on: Klebsiella pneumoniae; assay: Antimicrobial activity against Klebsiella pneumoniae at 50 ug/ml by agar diffusion assay; in short: as §1
[12] = tested on: Klebsiella pneumoniae; assay: Antimicrobial activity against Klebsiella pneumoniae at 75 ug/ml by agar diffusion assay; in short: as §1
[13] = tested on: Radical scavenging activity; assay: Antioxidant activity assessed as DPPH free radical scavenging activity at 50 ug by spectrophotometer; in short: as §2
[14] = tested on: Bacillus subtilis; assay: Antimicrobial activity against Bacillus subtilis at 100 ug/ml by agar diffusion assay; in short: as §1
[15] = tested on: Radical scavenging activity; assay: Antioxidant activity assessed as DPPH free radical scavenging activity at 500 ug by spectrophotometer; in short: as §2
[16] = tested on: Bacillus subtilis; assay: Antimicrobial activity against Bacillus subtilis at 75 ug/ml by agar diffusion assay; in short: as §1
[17] = tested on: Staphylococcus aureus; assay: Antimicrobial activity against Staphylococcus aureus at 25 ug/ml by agar diffusion assay; in short: as §1
[18] = tested on: Staphylococcus aureus; assay: Antimicrobial activity against Staphylococcus aureus at 100 ug/ml by agar diffusion assay; in short: as §1
[19] = tested on: Macrophomina phaseolina; assay: Antifungal activity against Macrophomina phaseolina; in short: as §3
[20] = tested on: Klebsiella pneumoniae; assay: Antimicrobial activity against Klebsiella pneumoniae at 100 ug/ml by agar diffusion assay; in short: as §1
[21] = tested on: Pseudomonas aeruginosa; assay: Antimicrobial activity against Pseudomonas aeruginosa at 50 ug/ml by agar diffusion assay; in short: as §1

Compound | inhibition zone (IZ) [1] [mm] | inhibition zone (IZ) [2] [mm] | inhibition zone (IZ) [3] [mm] | Activity [4] [%] | MIC [5] [µg/mL] | inhibition zone (IZ) [6] [mm] | inhibition zone (IZ) [7] [mm] | inhibition zone (IZ) [8] [mm] | inhibition zone (IZ) [9] [mm] | inhibition zone (IZ) [10] [mm] | inhibition zone (IZ) [11] [mm] | inhibition zone (IZ) [12] [mm] | Activity [13] [%] | inhibition zone (IZ) [14] [mm] | Activity [15] [%] | inhibition zone (IZ) [16] [mm] | inhibition zone (IZ) [17] [mm] | inhibition zone (IZ) [18] [mm] | MIC [19] [µg/mL] | inhibition zone (IZ) [20] [mm] | also measured
COC(=O)[C@]12Cc3c([nH]c4ccccc34)[C@@H](c3cccc([N+](=O)[O-])c3)N1[C@@H]1c3ccccc3OC[C@@H]1C2 | 21 | 17 | 26 | 70 | 90 (≈ 182 µM) | 40 | 24 | 15 | 22 | 14 | 20 | 25 | 18 | 40 | 42 | 28 | 20 | 36 | 25 (≈ 50.5 µM) | 36 | inhibition zone (IZ) [21]: 24 mm
COC(=O)[C@]12Cc3c([nH]c4ccccc34)[C@@H](c3ccc(OC)cc3)N1[C@@H]1c3c(ccc4ccccc34)OC[C@@H]1C2 | 12 | 10 | 16 | 81 | 100 (≈ 188 µM) | 19 | 18 | 9 | 11 | 9 | 11 | 18 | 18 | 20 | 48 | 17 | 9 | 20 | 95 (≈ 179 µM) | 20 | inhibition zone (IZ) [21]: 12 mm
COC(=O)[C@]12Cc3c([nH]c4ccccc34)[C@@H](c3ccc(Cl)cc3)N1[C@@H]1c3c(ccc4ccccc34)OC[C@@H]1C2 | 18 | 12 | 20 | 75 | 90 (≈ 168 µM) | 26 | 20 | 11 | 17 | 12 | 15 | 22 | 26 | 26 | 44 | 21 | 14 | 28 | 105 (≈ 196 µM) | 25 | inhibition zone (IZ) [21]: 16 mm
COC(=O)[C@@]1(Cc2c[nH]c3ccccc23)C[C@H]2COc3ccc4ccccc4c3[C@H]2N1 | 15 | 9 | 20 | 66 | 85 (≈ 206 µM) | 21 | 18 | 10 | 13 | 10 | 14 | 20 | 33 | 24 | 52 | 19 | 9 | 24 | 60 (≈ 145 µM) | 23 | inhibition zone (IZ) [21]: 14 mm
COC(=O)[C@@]1(Cc2c[nH]c3ccccc23)C[C@H]2COc3ccccc3[C@H]2N1 | 15 | 10 | 21 | 64 | 75 (≈ 207 µM) | 23 | 20 | 11 | 15 | 11 | 15 | 21 | 29 | 26 | 51 | 20 | 10 | 23 | 60 (≈ 166 µM) | 23 | inhibition zone (IZ) [21]: 15 mm
COC(=O)[C@]12Cc3c([nH]c4ccccc34)[C@@H](c3ccc(Cl)cc3)N1[C@@H]1c3ccccc3OC[C@@H]1C2 | 21 | 16 | 25 | 68 | 70 (≈ 144 µM) | 36 | 24 | 16 | 21 | 13.5 | 20 | 25 | 21 | 36 | 43 | 26 | 20 | 29 | 20 (≈ 41.2 µM) | 30 | inhibition zone (IZ) [21]: 22 mm
COC(=O)[C@]12Cc3c([nH]c4ccccc34)[C@@H](c3cccc([N+](=O)[O-])c3)N1[C@@H]1c3c(ccc4ccccc34)OC[C@@H]1C2 | 19 | 14 | 24 | 67 | 35 (≈ 64.2 µM) | 30 | 24 | 13 | 20 | 12 | 18 | 22 | 30 | 29 | 53 | 24 | 19 | 28 | 90 (≈ 165 µM) | 27 | inhibition zone (IZ) [21]: 20 mm
COC(=O)[C@]12Cc3c([nH]c4ccccc34)[C@@H](c3ccc(C)cc3)N1[C@@H]1c3ccccc3OC[C@@H]1C2 | 12 | 8 | 16 | 73 | 110 (≈ 237 µM) | 19 | 17 | 8 | 13 | 9 | 13 | 18 | 24 | 20 | 49 | 15 | 9 | 18 | 80 (≈ 172 µM) | 19 | inhibition zone (IZ) [21]: 12 mm
